Measured values published in ChEMBL document CHEMBL4513216, “Probing the Open Global Health Chemical Diversity Library for Multistage-Active Starting Points for Next-Generation Antimalarials” (ACS Infect Dis, 2020).

assay: Toxicity liver stage against HepG2, at 10uM; format: cell-based; design: test concentration 10 uM, cell line HepG2-A16-CD81EGFP; conditions: human, HepG2-A16-CD81EGFP cells; read-out: INHIBITION
Summary of the method: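 Uninfected HepG2-A16-CD81EGFP cells, 3 × 10^3 per well, 1536-well, plated on prespotted compound at 10 μM final, parasite-free screening media added to match infected plates; puromycin 10 μM positive, DMSO 0.5% negative; run in parallel with 48 h PbLuc assay at 37 °C, 5% CO2; viability by CellTiter-Glo luminescence, normalized to controls.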

| Compound | cytotoxicity at 10 µM |
| --- | --- |
| CNC(=O)[C@@]12CCO[C@@H]1CCN(S(=O)(=O)c1cccc(C)c1)C2 | -1.8% |
| CN(CCCc1cnn(C)c1)C(=O)Nc1cccc2[nH]nnc12 | -3.98% |
| Cc1ccccc1Oc1ncccc1CNC(=O)Cn1cccnc1=O | -16.8% |
| CC(C)NC(=O)N1CCCC(Cn2cc(-c3ccc(F)cc3)nn2)C1 (stereo not given) | 12.5% |
| OC1(CNCCSc2ccccn2)CCCNC1 (stereo not given) | -6.46% |
| COCCN(C)CC(=O)N1C[C@@H](NC(C)=O)[C@H](c2ccc(OC)cc2)C1 | 1.45% |
| NC(=O)c1csc(N2CCCC(c3nc4ccccc4[nH]3)C2)n1 (stereo not given) | 8.5% |
| CCn1c(C2CCN(C(=O)COCC(F)(F)C(F)F)CC2)n[nH]c1=O | -55% |
| Nc1cnc(-c2ccc(F)cc2Cl)cn1 | -136% |
| CSc1nccc(NCc2cc3n(n2)CCCN(S(C)(=O)=O)C3)n1 | 3.25% |
| CC(C)[C@]1(O)CN(C(=O)C2(Cn3cccn3)CC2)C[C@H]1C | 1.79% |
| COc1ccc(C(=O)N2CCN(c3cc(CCN)nc(C)n3)CC2)cc1 | -8.56% |
| CN(Cc1cc2n(n1)CCCN(C(=O)N1CCCC1)C2)Cc1nccs1 | -0.63% |
| CN(CCCc1cnn(C)c1)C(=O)Nc1cccc2[nH]ncc12 | -1.89% |
| COCCN1CC(C(=O)N(CCN(C)C)Cc2ccc(C)s2)CC1=O (stereo not given) | 1.98% |
| COc1cccc(OCC2CCCN(C(=O)c3ncoc3C3CC3)C2)c1 (stereo not given) | 3.79% |
| Cn1cc(CN2CCCC(CCc3ccc(F)c(F)c3)C2)cn1 (stereo not given) | -6.6% |
| c1ccc2c(c1)CCN(c1ncnc3sc4c(c13)CCNC4)C2 | 5.66% |
| Cc1ccc(-c2nnc(CCC(=O)NCc3cn(C)nc3C)o2)s1 | -1.31% |
| CCc1csc(CCNC(=O)C2CC(=O)N(C(C)C)C2)n1 (stereo not given) | -11.9% |
| Cc1nn2c(N3CCC(O)C3)cc(-c3ccccc3)nc2c1C (stereo not given) | -11.5% |
| Cn1c(Cn2ccnc2)nnc1C1CCN(C(=O)C2(C)CC2)CC1 | -9.7% |
| N#CCCSc1sc2c(O)cc(O)nc2c1C#N | -6.11% |
| CC(C)c1cc(COCCCC(=O)O)no1 | 11.1% |
| O=C(CCc1nccs1)N1CCCC(n2cccn2)C1 (stereo not given) | -14.4% |
| Cc1nc(C)n(CC2CCCN2CC(=O)NC2CCOCC2)n1 (stereo not given) | -4.43% |
| CS(=O)(=O)NCC1CCCN(C(=O)c2cccc(F)c2)C1 (stereo not given) | -6.93% |
| Cc1noc(CN2CCCC2c2noc(C3CC3)n2)n1 (stereo not given) | -23.6% |

| Compound | cytotoxicity at 10 µM |
| --- | --- |
| N#Cc1ccc(N2CCCN(C(=O)CC3CCCO3)CC2)cc1 (stereo not given) | -4.69% |
| Cc1ccc(C(N)c2cccc(S(C)(=O)=O)c2)cc1 (stereo not given) | 3.18% |
| CCN(Cc1nc2c(cnn2C)c(=O)[nH]1)c1ccc(OC)c(OC)c1 | 2.31% |
| CC(O)CN1CCC(CNCc2cccc(OC(C)C)c2)CC1 (stereo not given) | -8.16% |
| CC(C)NC(=O)Nc1ccc(CNCc2cccc(OC(F)F)c2)cc1 | -7.96% |
| Cc1cnn(CC2CCCN2CC(=O)Nc2cc(C)nn2C)c1 (stereo not given) | -20.1% |
| Cc1nn(C)c(N2CCOCC2)c1CNCc1ccnc(N(C)C)c1 | 1.97% |
| Cn1nccc1-c1ccc2nc(C3CCN(CC4CC4)CC3)nn2c1 | 5.85% |
| O=C(NC[C@]12COC[C@H]1CN(C1CCOCC1)C2)c1ccco1 | -3.99% |
| CS(=O)(=O)NCc1cnc2n1CCN(Cc1ccco1)CC2 | -4.31% |
| Cc1cnc(N2Cc3nccn3CC(Cn3ncccc3=O)C2)nc1 (stereo not given) | 7.54% |
| CN(C)C(=O)CC1CC2(CCN(c3ncccn3)CC2)c2ccccc21 (stereo not given) | -16.7% |
| Cn1ccnc1CN1CCN2C[C@H](Oc3cccc(F)c3)C[C@H]2C1 | 13.6% |
| c1ccc(N2CCC3(COCCN(c4ncccn4)C3)C2)nc1 (stereo not given) | 2.78% |
| Cc1ccc2c(c1)CCC21CCN(C(=O)CN(C)C)CC1 | -6.25% |
| CCO[C@H]1CN(CC2CCOCC2)[C@@H]2CCCO[C@H]12 | -109% |
| c1cncc(OCc2noc3c2CN(Cc2ccco2)CC3)c1 | 1.71% |
| NCC1CCC2(CCN(C(=O)c3ccccn3)CC2)CO1 (stereo not given) | -111% |
| CCOC[C@]12COC[C@H]1CN(Cc1ccc3c(c1)OCO3)C2 | -119% |
| Cc1ccc2c(n1)N(CCN(C)C)CCN(C(=O)c1cscn1)C2 | -72.7% |
| O=C(c1ccccc1)N1CCS(=O)(=O)[C@@H]2CCNCC[C@@H]21 | -127% |
| CC(=O)N1CCO[C@@H]2CN(Cc3ccccc3Cl)C[C@@H]2C1 | -110% |
| CCn1ncc2c1C(COC)N(C(=O)c1cscn1)CC2 (stereo not given) | -98.1% |
| Cc1nc(CN2C(=O)COC3(CCN(Cc4ccsc4)CC3)C2C)cs1 (stereo not given) | -123% |
| Cc1oncc1C(=O)NCc1cc(=O)n2c(n1)CN(CC(C)C)CCC2 | -0.187% |
| CN(C)C(=O)COCC1CN(S(C)(=O)=O)Cc2ncn(C)c21 (stereo not given) | 4.39% |
| O[C@@H]1CC(CNCc2ccc(F)cc2)(COc2cccnc2)C[C@@H]1O (stereo not given in full) | -10.8% |
